Tests used:
LdNH = test: NMR Saturation Transfer Difference; type: binding, Leishmania donovani; conditions: 100 μM LdNH, 2 mM compound, 2 s saturation time
Method in brief: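 STD spectra acquired in alternating scans, on-resonance at −1 ppm and off-resonance at 20 ppm. DPFGSE water suppression, 2 s saturation time, 1024 scans.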

[1] = tested on: amastigote parasite Leishmania amazonensis; conditions: cited from earlier work
HSV-1 = conditions: cited from earlier work
HSV-2 = conditions: cited from earlier work

Row | STD signals in presence of LdNH (LdNH) | SMILES | leishmanicidal activity IC50 [1] | IC50 ([1]; read-out: leishmanicidal activity IC50, value in brackets) | anti-viral activity EC50 (HSV-1) | anti-viral activity EC50 (HSV-2)
1 | only weak resonances | C[C@@H]1O[C@@H](Oc2c(-c3ccc(O)cc3)oc3cc(O)cc(O)c3c2=O)[C@H](O)[C@H](O)[C@H]1O [compound 1, kaempferol 3-O-α-L-rhamnopyranoside] | 70 µg/mL | 162 µM |  | 
2 | much more intense | C[C@@H]1O[C@@H](Oc2c(-c3ccc(O)cc3)oc3cc(O)cc(O)c3c2=O)[C@H](O[C@@H]2OC[C@@H](O)[C@H](O)[C@H]2O)[C@H](O)[C@H]1O [compound 2, kaempferol 3-O-β-D-xylopyranosyl-(1→2)-α-L-rhamnopyranoside] |  |  | 7.4 µg/mL | 9.0 µg/mL
